ChEMBL document CHEMBL1212693, “Dorsomorphin inhibits BMP signals required for embryogenesis and iron metabolism” (Nat Chem Biol, 2008)
Calls of active or inactive are those of the source. The rule behind the calls is not given here.

Tests used:
[1] = organism: Danio rerio; assay: Inhibition of BMPR1 in zebrafish assessed as penetrance of normal embryonic axis dorsalization at 2 uM treated at 3 hrs post-fertilization measured at 48 hrs; set-up: scale not given: the % may be the effect or the level left
[2] = organism: Danio rerio; assay: Inhibition of BMPR1 in zebrafish assessed as penetrance of moderate embryonic axis dorsalization at 0.5 uM treated at 3 hrs post-fertilization measured at 48 hrs; set-up: scale not given: the % may be the effect or the level left
Procedure, shortened: (§1)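 Compound added at the stated times and concentrations. Gross morphology scored visually at up to 48 h.p.f. for dorsalization of the embryonic axis.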

[3] = organism: Mus musculus; assay: Inhibition of ALK2-mediated Smad-8 phosphorylation in BMPR2 deficient mouse PASMC at 10 uM by immunoblot analysis
Procedure, shortened: (§2)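 BMPR-II–deficient mouse PASMCs (RPMI, 10% FBS) transiently transfected with constitutively active ALK2, ALK3 or ALK6 cDNA, or plasmid-only control. Incubated with or without compound (10 µM). Extracts lysed in SDS buffer, run on SDS-PAGE and immunoblotted for phospho-SMAD1/5/8; quantitated by phosphorimager.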

[4] = organism: Danio rerio; assay: Toxicity in zebrafish assessed as morphological changes at 1 to 4 uM treated at 24 hrs post-fertilization measured on day 10 post-fertilization; format: organism-based; details: in vivo
Procedure, shortened: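 WT zebrafish embryos were raised in E3 containing phenylthiourea and exposed from 1 d.p.f. to compound (1–4 µM) or DMSO. From 5 d.p.f. larvae were fed 1 h every other day, with medium renewed after each feeding. At 10 d.p.f. they were calcein-stained and checked by brightfield microscopy for gross morphology and function.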

[5] = organism: Danio rerio; assay: Inhibition of BMPR1 in zebrafish assessed as penetrance of mild embryonic axis dorsalization at 0.5 uM treated at 3 hrs post-fertilization measured at 48 hrs; set-up: scale not given: the % may be the effect or the level left; procedure, shortened: as §1
[6] = tested on: Hep 3B2; assay: Inhibition of BMPR1-mediated hepcidin mRNA expression in IL6-stimulated human Hep3B cells at 10 uM treated 30 mins before IL6 challenge measured after 6 hrs by qRT-PCR analysis; format: cell-based
Procedure, shortened: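 Hep3B cells were incubated in α-MEM with 1% FCS for 6 h, with human IL-6 (100 ng ml−1) or without, together with compound or vehicle. After Trizol RNA extraction, hepcidin and Id1 mRNA were quantified by qRT-PCR. Values were normalised to 18S rRNA or β-actin mRNA, and measurements were in triplicate.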

[7] = organism: Danio rerio; assay: Inhibition of BMPR1 in zebrafish assessed as penetrance of moderate embryonic axis dorsalization at 10 uM treated continuously from 8 hrs post-fertilization measured at 48 hrs; set-up: scale not given: the % may be the effect or the level left
[8] = organism: Mus musculus; assay: Inhibition of ALK3-mediated Id1 promoter activity in BMPR2 deficient mouse PASMC at 10 uM by immunoblot analysis
Procedure, shortened: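 BMPR-II–deficient mouse PASMCs at 50% confluence co-transfected with Id1 promoter firefly luciferase (BRE-Luc, 0.3 µg), caALK2, caALK3 or caALK6 (0.6 µg), and pRL-TK Renilla (0.2 µg). Compound (4–10 µM) or vehicle added 1 h after transfection. Activity read as firefly/Renilla ratio by dual luciferase assay; n = 3, mean ± s.d.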

[9] = organism: Mus musculus; assay: Inhibition of BMPR1-mediated Smad-5 phosphorylation in BMP2-stimulated mouse BMPR2 deficient PASMC at 4 uM treated 30 mins before BMP2 challenge measured after 30 mins by immunoblot analysis
[10] = organism: Mus musculus; assay: Inhibition of BMPR1-mediated Smad-8 phosphorylation in BMP2-stimulated mouse PASMC at 4 uM treated 30 mins before BMP2 challenge measured after 30 mins by immunoblot analysis
Procedure, shortened: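 Wild-type mouse PASMCs were kept in RPMI with 0.5% FCS for 24 h. They were preincubated with compound or vehicle for 30 min, then stimulated for 30 min with recombinant BMP2, BMP4, BMP6 or BMP7 at 10 ng ml−1. Lysates in SDS buffer were immunoblotted with anti-phospho-SMAD1/5/8. Total SMAD1 and α-tubulin served as loading controls, and bands were quantified by phosphorimager.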

[11] = organism: Danio rerio; assay: Inhibition of BMPR1 in zebrafish assessed as severity of embryonic axis dorsalization at 10 uM treated at 3 hrs post-fertilization measured at 48 hrs; set-up: scale not given: the % may be the effect or the level left
[12] = organism: Danio rerio; assay: Inhibition of BMPR1 in zebrafish assessed as penetrance of mild embryonic axis dorsalization at 10 uM treated continuously from 6 hrs post-fertilization measured at 48 hrs; set-up: scale not given: the % may be the effect or the level left; procedure, shortened: as §1
[13] = organism: Danio rerio; assay: Inhibition of BMPR1 in zebrafish assessed as penetrance of moderate embryonic axis dorsalization at 5 uM treated at 3 hrs post-fertilization measured at 48 hrs; set-up: scale not given: the % may be the effect or the level left
[14] = organism: Danio rerio; assay: Inhibition of BMPR1 in zebrafish assessed as penetrance of mild embryonic axis dorsalization at 10 uM treated continuously from 10 hrs post-fertilization measured at 48 hrs; set-up: scale not given: the % may be the effect or the level left; procedure, shortened: as §1
[15] = organism: Mus musculus; assay: Inhibition of BMPR1-mediated Smad-5 phosphorylation in BMP4-stimulated mouse BMPR2 deficient PASMC at 4 uM treated 30 mins before BMP4 challenge measured after 30 mins by immunoblot analysis
[16] = organism: Danio rerio; assay: Inhibition of BMPR1-mediated osteoblast differentiation in zebrafish assessed as decrease in alkaline phosphatase level at 1 to 4 uM treated at 24 hrs post-fertilization measured on day 10 post-fertilization
[17] = organism: Mus musculus; assay: Inhibition of ALK3-mediated Smad-8 phosphorylation in BMPR2 deficient mouse PASMC at 10 uM by immunoblot analysis; procedure, shortened: as §2
[18] = organism: Mus musculus; assay: Inhibition of BMPR1-mediated MAPK p38 phosphorylation in BMP4-stimulated mouse PASMC at 100 to 200 ng/ml treated 30 mins before BMP4 challenge measured after 30 mins by immunoblot analysis
Procedure, shortened: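 Mouse PASMCs were serum-reduced 24 h in 0.5% FCS RPMI, pretreated 30 min with noggin or vehicle, then given BMP4 for 30 min. Lysates in SDS buffer were immunoblotted for phospho-SMAD1/5/8 and phospho-MAPK p38, and signals were quantitated by phosphorimager.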

[19] = tested on: Mus musculus; assay: Increase in serum iron concentration in C57BL/6 mouse at 10 mg/kg, iv after 24 hrs; format: functional
[20] = tested on: Hep 3B2; assay: Inhibition of BMPR1-mediated Id1 mRNA expression in IL6-stimulated human Hep3B cells at 10 uM treated 30 mins before IL6 challenge measured after 6 hrs by qRT-PCR analysis; format: cell-based
Procedure, shortened: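 Hep3B cells were grown in α-MEM with 10% FBS, then incubated 6 h in α-MEM with 1% fetal calf serum, with or without dorsomorphin and human IL-6 (100 ng ml−1). RNA was Trizol-extracted. Id1 mRNA was measured by qRT-PCR, normalized to 18S rRNA or β-actin mRNA. Triplicate measurements, mean ± s.d.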

[21] = organism: Danio rerio; assay: Inhibition of BMPR1 in zebrafish assessed as penetrance of mild embryonic axis dorsalization at 0.2 uM treated at 3 hrs post-fertilization measured at 48 hrs; set-up: scale not given: the % may be the effect or the level left; procedure, shortened: as §1
[22] = tested on: HepG2; assay: Inhibition of BMPR1-mediated hepcidin mRNA expression in BMP2-stimulated human HepG2 cells at 10 uM treated 30 mins before BMP2 challenge measured after 16 hrs by qRT-PCR analysis; format: cell-based

In the case of `c1cc(-c2cnn3cc(-c4ccc(OCCN5CCCCC5)cc4)cnc23)ccn1` [DORSOMORPHIN], the Activity [1] is reported as 100%, the Activity [2] is reported as 0% and the inhibition [3] is reported as “Active”. The Activity [4] was “Non-toxic”, the Activity [5] was 0% and the inhibition [6] was “Active”. For the same compound, the Activity [7] was 0%, the inhibition [8] was “Dose-dependent effect” and the inhibition [9] was “Active”. For the same compound, the inhibition [10] was “Active”, the Activity [11] was 100% and the Activity [12] was 22%. For the same compound, the Activity [13] was 0%, the Activity [14] was 0% and the inhibition [15] was “Active”. For the same compound, the inhibition [16] was “Active”, the inhibition [17] was “Active” and the inhibition [18] was “Active”. The Activity [19] was 60%, the inhibition [20] was “Active” and the Activity [21] was 0%. For the same compound, the inhibition [22] was “Active”.
